ChEMBL document CHEMBL2380309, “Design, synthesis, and biological evaluation of new 2'-deoxy-2'-fluoro-4'-triazole cytidine nucleosides as potent antiviral agents” (Eur J Med Chem, 2013)

Experiments:
[1] = Cytotoxicity against human MT2 cells by MTT assay; assay type: cell-based
[2] = tested on: Human immunodeficiency virus 1; test: Antiviral activity against HIV1 expressing VSV glycoprotein plasmid infected in human 293T cells treated 15 mins before viral infection measured after 48 hrs by luciferase reporter gene assay; assay type: functional, organism-based; conditions: Human immunodeficiency virus 1, HEK-293T
Procedure, shortened: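 293T cells plated 6×10⁴/well one hour before infection. Compound preincubated 15 min, then VSVG-pseudotyped env-deficient HIV-1 (pNL4-3.luc.R-E-, from Ca₃(PO₄)₂ co-transfection of 293T) added. Solvent-only control. After 48 h, cells lysed and luciferase activity read by luminometer. EC50 is the mean of at least two independent determinations.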

[3] = tested on: Hepatitis B virus; test: Antiviral activity against HBV infected in human HepG2.2.15 assessed as reduction of viral e-antigen production […] by ELISA; assay type: functional, organism-based; conditions: HepG2 2.2.15
[4] = Selectivity index, ratio of CC50 for human MT2 cells to EC50 for HIV1; assay type: toxicity, cell-based; conditions: read-out: Ratio CC50/EC50
[5] = Selectivity index, ratio of CC50 for human HepG2.2.15 cells to EC50 for HBV infected in human HepG2.2.15 assessed as reduction of viral e-antigen production
[6] = tested on: Hepatitis B virus; test: Antiviral activity against HBV infected in human HepG2.2.15 assessed as reduction of viral s-antigen production […] by ELISA; assay type: functional, organism-based; conditions: HepG2 2.2.15
[7] = Cytotoxicity against human HepG2.2.15 cells after 3 days by MTT assay; assay type: cell-based, HepG2 2.2.15
Procedure, shortened: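 HepG2.2.15 cells, kept in RPMI 1640 with 10% FBS and G418 at 37°C under 5% CO2, were seeded at 1×10⁵ cells/well and cultured 24 h. They were then exposed to four compound concentrations (5 wells each) for 3 days, with drug-free cells as control. MTT (5 mg/mL) was added for 4 h at 37°C, formazan dissolved in DMSO, and A490 read. Survival was expressed as % of control, and CC50 was taken by Reed-Muench from at least two independent determinations.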

[8] = Selectivity index, ratio of CC50 for human HepG2.2.15 cells to EC50 for HBV infected in human HepG2.2.15 assessed as reduction of viral s-antigen production

Compound	CC50 [1]	EC50 [2]	EC50 [3]	selectivity ratio [4]	Ratio CC50/EC50 [5]	EC50 [6]	CC50 at 72 h [7]	Ratio CC50/EC50 [8]
Cc1cn([C@H]2C[C@H](N=[N+]=[N-])[C@@H](CO)O2)c(=O)[nH]c1=O [ZIDOVUDINE]	≥ 25000 nM	84 nM	–	–	–	–	–	–
Nc1ccn([C@@H]2O[C@@](CO)(n3cc(CC4CCCCC4)nn3)[C@@H](O)[C@@H]2F)c(=O)n1	≥ 25000 nM	4800 nM	–	–	–	–	–	–
[N-]=[N+]=N[C@]1(CO)O[C@@H](n2ccc(N)nc2=O)[C@@H](F)[C@@H]1O [RO-0622]	> 10000 nM	0.3 nM	–	–	–	–	–	–
CCCCc1cn([C@]2(CO)O[C@@H](n3ccc(N)nc3=O)[C@@H](F)[C@@H]2O)nn1	≥ 25000 nM	300 nM	–	–	–	–	–	–
CCc1ccc(-c2cn([C@]3(CO)O[C@@H](n4ccc(N)nc4=O)[C@@H](F)[C@@H]3O)nn2)cc1	≥ 25000 nM	600 nM	–	–	–	–	–	–
Nc1ccn([C@@H]2O[C@@](CO)(n3cc(-c4ccccc4)nn3)[C@@H](O)[C@@H]2F)c(=O)n1	≥ 25000 nM	83 nM	250 nM	> 278	2264	100 nM	566000 nM	–
CC(C)(C)c1cn([C@]2(CO)O[C@@H](n3ccc(N)nc3=O)[C@@H](F)[C@@H]2O)nn1	≥ 25000 nM	80 nM	–	> 278	–	–	–	–
Nc1ccn([C@@H]2O[C@@](CO)(n3cc(C4CC4)nn3)[C@@H](O)[C@@H]2F)c(=O)n1	≥ 25000 nM	600 nM	1000 nM	–	–	120 nM	834000 nM	–
Nc1ccn([C@@H]2O[C@@](CO)(n3ccnn3)[C@@H](O)[C@@H]2F)c(=O)n1	≥ 25000 nM	90 nM	–	> 278	–	–	–	–
Nc1ccn([C@@H]2O[C@@](CO)(n3cc(C4(O)CCCC4)nn3)[C@@H](O)[C@@H]2F)c(=O)n1	≥ 25000 nM	1300 nM	–	–	–	–	–	–
Cc1ccc(-c2cn([C@]3(CO)O[C@@H](n4ccc(N)nc4=O)[C@@H](F)[C@@H]3O)nn2)cc1	≥ 25000 nM	3700 nM	> 1000 nM	–	–	10 nM	498000 nM	49800
